Laboratory results: publication PMC6512341 (ACS chemical neuroscience, 2018)

Key:
[1] = Hepatocyte stability, human; assay type: in vitro ADME; conditions: hepatocytes
[2] = Pilot brain and plasma pharmacokinetic studies of SW-100; assay type: in vivo, C57BL/6 male mice; conditions: male, C57BL/6, mouse, ip, 20 mg/kg
[3] = target: CYP2D6 (Homo sapiens, UniProt P10635); assay: CYP inhibition, 2D6; assay type: in vitro ADME
[4] = target: CYP3A4 (Homo sapiens, UniProt P08684); assay: CYP inhibition, 3A4; assay type: in vitro ADME
[5] = target: T1, CYP1A2 (Homo sapiens, UniProt P05177); assay: CYP inhibition, 1A2; assay type: in vitro ADME
T1 sequence (P05177 1-516): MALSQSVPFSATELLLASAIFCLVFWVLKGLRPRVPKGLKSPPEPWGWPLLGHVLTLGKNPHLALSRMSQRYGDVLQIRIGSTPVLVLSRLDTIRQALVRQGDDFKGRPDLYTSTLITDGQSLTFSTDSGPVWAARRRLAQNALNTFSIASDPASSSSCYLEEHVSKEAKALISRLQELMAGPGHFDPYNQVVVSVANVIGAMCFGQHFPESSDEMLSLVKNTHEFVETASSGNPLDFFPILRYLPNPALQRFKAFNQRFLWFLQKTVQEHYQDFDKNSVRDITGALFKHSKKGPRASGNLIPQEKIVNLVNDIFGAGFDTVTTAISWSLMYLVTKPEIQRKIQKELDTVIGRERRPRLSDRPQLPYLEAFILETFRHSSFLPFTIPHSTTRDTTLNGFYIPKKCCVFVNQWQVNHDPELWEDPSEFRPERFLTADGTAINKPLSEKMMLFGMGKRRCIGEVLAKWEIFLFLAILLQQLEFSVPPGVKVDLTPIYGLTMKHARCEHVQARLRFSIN

[6] = tested on: Fmr1^−/− mice; assay: Novel object recognition task; assay type: in vivo; conditions: 20 mg/kg IP
[7] = Liver microsomal stability, mouse; assay type: in vitro ADME; conditions: liver microsomes
[8] = target: CYP2C9 (Homo sapiens, UniProt P11712); assay: CYP inhibition, 2C9; assay type: in vitro ADME
[9] = tested on: acetylated α-tubulin; assay: α-Tubulin acetylation studies in HEK293 cells; assay type: cell-based; conditions: 0.01, 0.1, 1, and 10 μM
How it was run: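 HEK293 cells plated 24 h ahead and treated at 70% confluency with 10 nM–10 µM. Lysed in MPER with protease inhibitors; 2 µg protein boiled, run on 12% gel, transferred to PVDF. Blocked in 5% milk/TBST; anti-acetyl-tubulin 1:3000 overnight at 4 °C, then HRP secondary 1:5000; ECL. Reprobed for total α-tubulin at 1:1000. Densitometric ratio normalized to 10 µM reference HDAC6 inhibitor; n = 3–4; one-way ANOVA vs vehicle.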

[10] = tested on: MDR1; assay: Permeability studies in MDCK-MDR1 cells; assay type: in vitro ADME; conditions: dog, MDCK-MDR1
[11] = tested on: acetylated histone 3; assay: Histone acetylation in N2a cells; assay type: cell-based; conditions: compared to vehicle
How it was run: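 N2a cells treated at 1 µM or 10 nM; reference HDAC inhibitors served as positive controls. Histones extracted by kit; protein by micro BCA. Samples denatured in reducing buffer at 95 °C for 5 min and blotted to PVDF. Blocked in 5% BSA/TBST 1 h at RT; primaries overnight: acetyl-H3 K9+K14 1:1000, histone 4 1:1000. Ratios normalized to vehicle; n = 4; one-way ANOVA vs vehicle.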

[12] = target: CYP2C19 (Homo sapiens, UniProt P33261); assay: CYP inhibition, 2C19; assay type: in vitro ADME
[13] = target: hERG (Homo sapiens, UniProt Q12809); assay: hERG test in HEK293 cells; assay type: cell-based
[14] = tested on: acetylated α-tubulin; assay: Immunoblot of acetylated α-tubulin in mouse hippocampus; assay type: in vivo, mice; conditions: 20 mg/kg, 2 h after treatment
How it was run: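 Male C57BL/6 WT and Fmr1−/− mice, 8–10 weeks old, given 20 mg/kg IP twice daily on days 1–2, plus a dose 1 h before cognitive testing on days 3 and 4. Hippocampi taken 2 h after treatment and homogenized in Tris pH 7.4 lysis buffer with protease and phosphatase inhibitors. Spun at 20,800 × g for 10 min; Bradford assay. 10 µg protein run on SDS-PAGE to nitrocellulose; acetyl-α-tubulin and α-tubulin antibodies at 1:4000.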

[15] = tested on: TA98, TA100, TA1535, TA1537, WP2 uvrA; assay: Ames test; assay type: cell-based, Salmonella typhimurium, Escherichia coli; conditions: presence and absence of S9 mix
[16] = Hepatocyte stability, mouse; assay type: in vitro ADME; conditions: hepatocytes
[17] = tested on: Fmr1^−/− mice; assay: Temporal order memory task; assay type: in vivo; conditions: 20 mg/kg IP
[18] = Liver microsomal stability, human; assay type: in vitro ADME; conditions: liver microsomes

Chain of hERG (Q12809 whole entry): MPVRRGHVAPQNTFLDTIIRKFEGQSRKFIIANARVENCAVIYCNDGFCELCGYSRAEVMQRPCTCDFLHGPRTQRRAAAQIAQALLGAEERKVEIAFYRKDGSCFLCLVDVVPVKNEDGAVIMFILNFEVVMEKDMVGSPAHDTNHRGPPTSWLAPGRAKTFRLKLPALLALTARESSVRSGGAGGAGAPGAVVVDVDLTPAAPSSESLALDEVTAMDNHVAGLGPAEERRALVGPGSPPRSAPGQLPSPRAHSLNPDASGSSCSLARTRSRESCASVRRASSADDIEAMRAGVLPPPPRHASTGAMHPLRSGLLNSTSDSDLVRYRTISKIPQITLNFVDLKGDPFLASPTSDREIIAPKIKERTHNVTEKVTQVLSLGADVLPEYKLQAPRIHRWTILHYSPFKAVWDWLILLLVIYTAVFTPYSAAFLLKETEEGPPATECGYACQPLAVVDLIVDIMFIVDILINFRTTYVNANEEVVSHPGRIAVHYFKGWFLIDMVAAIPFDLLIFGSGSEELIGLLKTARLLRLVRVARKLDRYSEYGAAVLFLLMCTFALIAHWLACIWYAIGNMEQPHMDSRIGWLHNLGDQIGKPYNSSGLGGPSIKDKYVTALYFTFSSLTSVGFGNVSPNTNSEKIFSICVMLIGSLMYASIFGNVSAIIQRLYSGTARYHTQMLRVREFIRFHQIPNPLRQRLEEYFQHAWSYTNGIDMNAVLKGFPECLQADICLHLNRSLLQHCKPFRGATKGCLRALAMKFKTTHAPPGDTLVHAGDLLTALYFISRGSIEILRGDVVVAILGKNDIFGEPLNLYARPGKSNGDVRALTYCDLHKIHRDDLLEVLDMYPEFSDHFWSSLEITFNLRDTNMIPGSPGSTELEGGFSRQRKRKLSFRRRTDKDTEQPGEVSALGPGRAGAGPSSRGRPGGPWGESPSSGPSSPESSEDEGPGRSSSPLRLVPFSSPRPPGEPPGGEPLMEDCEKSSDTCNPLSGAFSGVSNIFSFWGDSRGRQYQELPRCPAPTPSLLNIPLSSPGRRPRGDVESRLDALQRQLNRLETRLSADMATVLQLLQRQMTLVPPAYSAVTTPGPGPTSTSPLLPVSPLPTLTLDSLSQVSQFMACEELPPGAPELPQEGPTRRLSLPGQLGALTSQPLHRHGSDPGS
Chain of CYP3A4 (P08684 whole entry): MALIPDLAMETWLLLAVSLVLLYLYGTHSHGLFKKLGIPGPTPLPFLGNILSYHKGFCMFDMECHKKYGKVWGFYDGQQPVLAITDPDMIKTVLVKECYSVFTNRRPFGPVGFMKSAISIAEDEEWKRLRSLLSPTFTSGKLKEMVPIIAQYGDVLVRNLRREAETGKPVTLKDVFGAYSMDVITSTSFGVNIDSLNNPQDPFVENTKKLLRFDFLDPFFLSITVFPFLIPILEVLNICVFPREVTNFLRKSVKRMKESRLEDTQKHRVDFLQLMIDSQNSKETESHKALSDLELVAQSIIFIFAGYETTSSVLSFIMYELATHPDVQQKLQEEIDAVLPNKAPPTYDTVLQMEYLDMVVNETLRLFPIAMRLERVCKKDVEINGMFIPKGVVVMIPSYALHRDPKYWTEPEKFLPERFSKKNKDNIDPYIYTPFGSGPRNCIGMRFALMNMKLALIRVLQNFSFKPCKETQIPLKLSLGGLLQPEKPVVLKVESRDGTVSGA
Chain of CYP2D6 (P10635 whole entry): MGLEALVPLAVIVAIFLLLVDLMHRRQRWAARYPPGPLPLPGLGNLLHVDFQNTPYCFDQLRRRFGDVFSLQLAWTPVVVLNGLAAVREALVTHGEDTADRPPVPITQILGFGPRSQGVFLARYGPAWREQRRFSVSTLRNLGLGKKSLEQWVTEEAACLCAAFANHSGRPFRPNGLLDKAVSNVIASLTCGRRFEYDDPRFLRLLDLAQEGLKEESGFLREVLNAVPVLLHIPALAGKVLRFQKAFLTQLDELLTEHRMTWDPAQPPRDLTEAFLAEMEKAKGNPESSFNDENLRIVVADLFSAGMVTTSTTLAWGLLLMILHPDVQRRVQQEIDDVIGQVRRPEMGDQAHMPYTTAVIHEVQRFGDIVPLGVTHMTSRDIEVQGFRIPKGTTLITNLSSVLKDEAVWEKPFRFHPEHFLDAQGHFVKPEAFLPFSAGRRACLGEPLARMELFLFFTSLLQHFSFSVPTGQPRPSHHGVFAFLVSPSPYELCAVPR
Chain of CYP2C9 (P11712 whole entry): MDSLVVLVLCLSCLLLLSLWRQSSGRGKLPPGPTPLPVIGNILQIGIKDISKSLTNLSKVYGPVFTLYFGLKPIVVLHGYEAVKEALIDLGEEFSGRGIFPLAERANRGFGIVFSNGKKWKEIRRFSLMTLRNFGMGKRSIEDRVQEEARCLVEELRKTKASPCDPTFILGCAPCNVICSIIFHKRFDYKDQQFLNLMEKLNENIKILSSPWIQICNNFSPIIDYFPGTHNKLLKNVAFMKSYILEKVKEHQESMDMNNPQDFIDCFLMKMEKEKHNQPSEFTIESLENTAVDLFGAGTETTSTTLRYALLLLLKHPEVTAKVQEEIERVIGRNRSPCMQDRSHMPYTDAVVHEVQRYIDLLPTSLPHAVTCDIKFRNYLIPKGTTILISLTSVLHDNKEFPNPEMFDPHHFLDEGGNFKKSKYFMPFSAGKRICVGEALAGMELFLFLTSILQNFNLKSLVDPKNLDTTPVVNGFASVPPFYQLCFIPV
Chain of CYP2C19 (P33261 whole entry): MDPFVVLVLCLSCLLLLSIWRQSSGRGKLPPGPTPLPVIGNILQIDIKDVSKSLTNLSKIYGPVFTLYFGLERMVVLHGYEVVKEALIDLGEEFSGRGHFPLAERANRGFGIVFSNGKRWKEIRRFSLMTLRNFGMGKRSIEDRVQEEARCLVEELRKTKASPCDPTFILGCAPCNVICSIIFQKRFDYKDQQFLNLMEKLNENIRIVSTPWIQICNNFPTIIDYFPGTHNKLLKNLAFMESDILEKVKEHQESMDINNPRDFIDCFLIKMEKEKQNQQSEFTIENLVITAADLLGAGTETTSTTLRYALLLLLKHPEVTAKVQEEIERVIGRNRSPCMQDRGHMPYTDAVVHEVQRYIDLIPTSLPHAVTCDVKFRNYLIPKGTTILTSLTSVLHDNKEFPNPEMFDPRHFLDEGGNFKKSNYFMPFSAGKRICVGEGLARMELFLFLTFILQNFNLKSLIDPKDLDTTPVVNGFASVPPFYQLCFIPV

SMILES: O=C(NO)c1ccc(CN2CCCc3cc(Cl)ccc32)cc1 [SW-100, 4-((6-Chloro-3,4-dihydroquinolin-1(2H)-yl)methyl)-N-hydroxybenzamide]
- half-life [1]: 30 min
- concentration at 1 h ([2]; brain): 142 ± 52.3 ng/mL
- concentration at 4 h ([2]; brain): 11.5 ± 0.3 ng/mL
- Kp at 1 h ([2]; brain/plasma): 2.44
- concentration at 1 h ([2]; plasma): 58.2 ± 24.9 ng/mL
- concentration at 4 h ([2]; plasma): 2.52 ± 0.13 ng/mL
- inhibition at 10 µM [3]: 2.51%
- inhibition at 10 µM [4]: -0.63%
- inhibition at 10 µM [5]: 20.5%
- novel object recognition: time exploring novel versus familiar object ([6]; Fmr1^−/− mice): spent significantly more time exploring the novel object than the familiar object
- novel object recognition ([6]; WT mice): did not alter the novel object recognition of WT mice
- half-life [7]: 23 min
- inhibition at 10 µM [8]: 18.8%
- effect on acetylated α-tubulin levels (in words) [9]: more obvious increase in the acetylated α-tubulin levels in a dose-dependent manner
- Papp A→B at 2 h [10]: 4.58 ×10⁻⁶ cm/s
- Papp B→A at 2 h [10]: 2.33 ×10⁻⁶ cm/s
- levels of acetylated histone 3 to histone 4 [11]: < 1.5 fold
- inhibition at 10 µM [12]: 83.2%
- IC50 [13]: 12.2 µM
- acetylated α-tubulin levels in the hippocampus ([14]; Fmr1^−/− mice): significantly increased
- hippocampal α-tubulin acetylation ([14]; WT mice): no significant influence
- Ames test [15]: negative
- half-life [16]: 10 min
- temporal order: time exploring first versus most recent object [17]: spent significantly more time exploring the first object compared to the most recent object presented
- half-life [18]: 23 min
